Screens deposited in PubChem by The Scripps Research Institute Molecular Screening Center.
ABHD4 inh = inhibits mouse alpha/beta hydrolase domain 4. inhibition, % at 8.92 µM. 370,000 tested, 0.54% active. purified mABHD4, FP-Rh probe fluorescence polarization. AID 720543. Q8VD66;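 active = inhibition exceeding the mean over every tested compound plus 3 SD, cut at about 30% in these data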;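 note: 0% = plate median of compound wells and 100% = S159A mutant with DMSO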
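Material: mouse ABHD4 enzyme, wild type; Benchmarks: S159A mutant high control, sample median low control; Buffer or medium: HEPES pH 7.0, NaCl, Pluronic buffer; Signal: fluorescence polarization; Read-out: percent inhibition of probe binding, normalized to plate controls; Timing: pre-incubation 45 min, probe exposure 60 min, at 25 °C; Dosing: 8.92 µM, single dose.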
rCAG binder = r(CAG) repeat RNA binding. 370,000 tested, 1.3% active. TO-PRO-1 dye displacement fluorescence. inhibition, % at 3 µM;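 active = inhibition above the plate cutoff, the mean of all test compounds on that plate plus 3 SD, cut at about 35% in these data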;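 note: 0% = DMSO alone and 100% = 100 µM mitoxantrone as full dye displacement; higher means more dye released from RNA so lower well fluorescence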
SIAE primary = inhibitors of human sialic acid acetylesterase SIAE | SIAE FP-Rh probe binding, fluorescence polarization | inhibition, % at 9.66 µM | 370,000 tested, 0.69% active | AID 1053197;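 active = inhibition above a cutoff: mean of compounds within the control limits plus 3 SD of those, cut at about 17% in these data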;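 note: 0% = plate median of compound wells and 100% = probe without SIAE protein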
Target sequence (Q9HAT2 whole entry, looked up): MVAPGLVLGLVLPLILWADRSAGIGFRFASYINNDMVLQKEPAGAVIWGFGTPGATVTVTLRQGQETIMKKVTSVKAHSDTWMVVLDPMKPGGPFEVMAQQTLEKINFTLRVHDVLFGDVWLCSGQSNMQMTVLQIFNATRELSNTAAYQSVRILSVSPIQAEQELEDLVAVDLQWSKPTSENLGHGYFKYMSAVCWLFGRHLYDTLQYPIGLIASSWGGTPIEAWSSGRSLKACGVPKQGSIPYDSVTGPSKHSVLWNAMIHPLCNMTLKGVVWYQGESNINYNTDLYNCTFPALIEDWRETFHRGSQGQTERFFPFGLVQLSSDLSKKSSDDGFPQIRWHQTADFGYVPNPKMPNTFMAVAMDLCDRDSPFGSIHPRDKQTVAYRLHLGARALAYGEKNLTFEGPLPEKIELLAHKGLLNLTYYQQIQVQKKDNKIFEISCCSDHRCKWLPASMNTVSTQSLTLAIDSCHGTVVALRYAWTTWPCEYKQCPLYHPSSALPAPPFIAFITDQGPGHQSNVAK
PRMT1 inh = blocks human protein arginine methyltransferase 1 | AID 652257 | 370,000 tested, 1.3% active | recombinant PRMT1, activity-based probe fluorescence polarization | inhibition, % at 2.79 µM;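 active = inhibition above about 21% made by adding two undisclosed values, limit read from the data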
HTRA1 inhibitor = blocks human HTRA1 serine peptidase. recombinant HTRA1, FP-rhodamine activity-based probe, fluorescence polarization. inhibition, % at 5.96 µM. 340,000 tested, 0.5% active; in the data active = inhibition above about 36%;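 note: 0% = enzyme with DMSO and 100% = wells lacking enzyme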
rCAG binder conf = r(CAG) RNA repeat binding, confirmation | TO-PRO-1 dye displacement fluorescence | AID 652065 | inhibition, % at 3 µM | shares compounds with rCAG binder | 4,300 tested, 70% active;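 active = inhibition above a per-plate cutoff, the mean inhibition of sample wells plus 3 SD, cut at about 35% in these data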;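 note: loss of TO-PRO-1 fluorescence as compound displaces dye from 1x1 AA loop RNA; 0% = DMSO only wells and 100% = 100 µM mitoxantrone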
DNA CAG counter = counter-screen for rCAG RNA binders: DNA CAG dye complex inhibitors; d(CAG) DNA oligo TO-PRO-1 dye displacement, fluorescence; inhibition, % at 3 µM; shares compounds with rCAG binder; AID 652068; 4,300 tested, 94% active;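 active = inhibition above its plate's cutoff, the mean test-well inhibition plus 3 SD, cut at about 4.8% in these data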;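 note: 0% = DNA dye mix with DMSO and 100% = 100 µM mitoxantrone; hits displace the dye from DNA and so lower well fluorescence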
Numbers without * were called inactive. Sampled rows, rich in hits. Any-hit rate of the full collection: about 3.3%.

How did COc1cccc([C@@H]2CC=C(C(=O)O)[C@H](c3ccc(F)cc3)N2S(=O)(=O)c2ccc(C)cc2)c1 do in these assays?
ABHD4 inh: 9; rCAG binder: 45*; SIAE primary: 1; PRMT1 inh: 0; HTRA1 inhibitor: -15; rCAG binder conf: 37*; DNA CAG counter: 9.3*

How did O=C(O)c1cccc(NC(=O)c2cc(NC(=O)c3ccccc3)cc(NC(=O)c3ccccc3)c2)c1 do in these assays?
ABHD4 inh: -67; rCAG binder: 66*; SIAE primary: -66; PRMT1 inh: 4; HTRA1 inhibitor: -74; rCAG binder conf: 60*; DNA CAG counter: 24*

How did Nc1c(C(=O)O)sc2nc(-c3ccccc3)cc(-c3ccc(Cl)cc3)c12 do in these assays?
ABHD4 inh: -18; rCAG binder: 76*; SIAE primary: -18; PRMT1 inh: -3; HTRA1 inhibitor: -58; rCAG binder conf: 71*; DNA CAG counter: 37*

Results for CCCc1cc(=O)[nH]c(Nc2ccc(Cl)cc2)n1 ?
ABHD4 inh: -1; rCAG binder: 41*; SIAE primary: 5; PRMT1 inh: -3; HTRA1 inhibitor: -9; rCAG binder conf: 9; DNA CAG counter: 10*

What do the screens show for `Cc1csc(NC(=O)Nc2ccc(Cl)cc2)n1`?
ABHD4 inh: -5; rCAG binder: 38*; SIAE primary: -7; PRMT1 inh: 1; HTRA1 inhibitor: -14; rCAG binder conf: 7; DNA CAG counter: 9.5*

What do the screens show for `COC(=O)c1ccc(C(=O)N2CCCC(N3CCN(c4ccc(F)cc4)CC3)C2)nc1` (stereo unspecified)?
ABHD4 inh: -2; rCAG binder: -6; SIAE primary: 3; PRMT1 inh: -2; HTRA1 inhibitor: 5

How did NS(=O)(=O)c1ccc(NC(=O)c2ccc(-c3ccccc3)cc2)cc1 do in these assays?
ABHD4 inh: -51; rCAG binder: 20; SIAE primary: -91; PRMT1 inh: -1

How did O=C1CC(Sc2ccc(Cl)cc2)C(=O)N1Cc1ccncc1 (stereo unspecified) do in these assays?
ABHD4 inh: 1; rCAG binder: -5; SIAE primary: 6; PRMT1 inh: 18; HTRA1 inhibitor: 15

How did CC[n+]1c(S(=O)(=O)[O-])ccc2ccc(C)cc21 do in these assays?
ABHD4 inh: -14; rCAG binder: 2; SIAE primary: -8; PRMT1 inh: 5; HTRA1 inhibitor: 1

How did CCN(CC)S(=O)(=O)N1CCN(S(=O)(=O)N2CCOCC2)CC1 do in these assays?
ABHD4 inh: 5; rCAG binder: 0; SIAE primary: -2; PRMT1 inh: -2; HTRA1 inhibitor: 10

How did CCc1ccc2nc(N(CCCN(C)C)C(=O)c3ccc(S(=O)(=O)N4CCCc5ccccc54)cc3)sc2c1 do in these assays?
ABHD4 inh: 11; rCAG binder: 2; SIAE primary: 16; PRMT1 inh: 9; HTRA1 inhibitor: -28

What do the screens show for `CCCCC[C@@H]1C=C(C(=O)O)[C@H](c2ccc(C)cc2)N1S(=O)(=O)c1ccc(C)cc1`?
ABHD4 inh: -3; rCAG binder: 74*; SIAE primary: 3; PRMT1 inh: 3; HTRA1 inhibitor: -28; rCAG binder conf: 53*; DNA CAG counter: 18*

How did FC(F)(F)c1ccc(Oc2ccc3ccccc3c2Br)nc1 do in these assays?
ABHD4 inh: 1; rCAG binder: -2; SIAE primary: -4; PRMT1 inh: -2; HTRA1 inhibitor: -16

Results for COC(=O)C1SCC2C(=O)N(Cc3ccccc3)CC(=O)N21 (stereo unspecified) ?
ABHD4 inh: 3; rCAG binder: 0; SIAE primary: 5; PRMT1 inh: 3; HTRA1 inhibitor: 5

Results for NS(=O)(=O)c1ccc(NC(=O)CSc2ncnc3ccccc23)cc1 ?
ABHD4 inh: 0; rCAG binder: 2; SIAE primary: 0; PRMT1 inh: 9; HTRA1 inhibitor: -5

What do the screens show for `Cc1ccc(NS(=O)(=O)c2ccccc2)c(NS(=O)(=O)c2ccccc2)c1`?
ABHD4 inh: 12; rCAG binder: 49*; SIAE primary: -5; PRMT1 inh: -4; HTRA1 inhibitor: -9; rCAG binder conf: 48*; DNA CAG counter: 13*
